Data as given in ChEMBL document CHEMBL4732265, “Identification of Piperidine-3-carboxamide Derivatives Inducing Senescence-like Phenotype with Antimelanoma Activities” (ACS Med Chem Lett, 2021).
Active and inactive are the calls of the source. The rule behind the calls is not given here.

Experiments:
A-375 [1] = assay: Induction of senescence in human A-375 cells treated for 3 days by Hoechst staining based imaging analysis; type: functional, cell-based; conditions: A-375, 72 h
Summary of the method: (§1)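 A375 melanoma cells were treated for 3 days with a 3-fold dilution series in 0.5% DMSO and stained with Hoechst 33342, LysoTracker Red DND-99 and CellMask. Image analysis scored cell and nucleus size, granule size and spacing, and cytoplasmic texture to give the percentage of senescent cells per well. EC50 is the concentration inducing senescence in half the population, taken from dose–response curves. Run in duplicate; Z′ about 0.8.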

A-375 [2] = assay: Antiproliferative activity in human A-375 cells assessed as reduction of cell number; type: functional, cell-based
Summary of the method: (§2)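 A375 human melanoma cells exposed to compound for 3 days in 3-fold serial dilution in 0.5% DMSO. Cells were stained with Hoechst 33342, LysoTracker Red DND-99 and CellMask, then imaged and segmented by a customized algorithm. Cell number per well was counted, and IC50 is the concentration reducing cell number by 50%, taken from dose–response curves. Run in duplicate.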

A-375 [3] = assay: Induction of senescence-like phenotype in human A-375 cells assessed as phenotypic changes after 3 days; type: functional, cell-based; conditions: time 3.0 day; summary of the method: as §1
A-375 [4] = assay: Anti melanoma activity in human A-375 cells assessed as inhibition of cell growth after 3 days; type: functional, cell-based; conditions: time 3.0 day; summary of the method: as §2
A-375 [5] = assay: Induction of senescence-like phenotype in human A-375 cells assessed as enlarged cell size after 3 days by staining based imaging assay; type: functional; conditions: time 3.0 day; summary of the method: as §1
A-375 [6] = assay: Induction of senescence-like phenotype in human A-375 cells assessed as nucleus size with increasing cytoplasmic granularity after 3 days by staining based imaging assay; type: functional, cell-based; conditions: time 3.0 day; summary of the method: as §1
[7] = Metabolic stability at phase 1 in human liver microsomes; type: ADME, Microsome
[8] = Metabolic stability at phase 1 in mouse liver microsomes; type: ADME, Microsome
A-375 [9] = assay: Induction of cell senescence in human A-375 cells assessed by increased SA-beta-Gal activity at 37 nM measured after 3 days by Hoechst staining based imaging analysis; type: functional; conditions: time 3.0 day
Summary of the method: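 A375 cells were treated with or without 37 nM agent in 0.5% DMSO for 3 days. Senescence was read in two ways: by Hoechst 33342/LysoTracker Red/CellMask phenomic imaging, and by SA-β-gal staining.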

A-375 [10] = assay: Anti melanoma activity in human A-375 cells assessed by decreased cell number measured after 3 days; type: functional, cell-based; conditions: time 3.0 day; summary of the method: as §2

EC50 (A-375 [1]) [nM]	IC50 (A-375 [2]) [nM]	SMILES	other results
> 20000	> 20000	O=C(Nc1ccc(-c2cscn2)cc1)C1CCCN(S(=O)(=O)c2ccc(F)c(F)c2)C1 (centres undefined)	
> 20000	> 20000	O=C(NC1CCCN(Cc2ccc(F)c(F)c2)C1)c1ccc(-c2cscn2)cc1 (centres undefined)	
270	190	O=C(Nc1ccc(-c2cscn2)cc1)[C@H]1CCCN(Cc2ccc(F)c(F)c2)C1	
1260	400	O=C(Nc1ccc(-c2cscn2)cc1)C1CCCN(Cc2cc(F)c(F)c(F)c2)C1 (centres undefined)	
> 20000	> 20000	O=C(Nc1ccc(-c2cscn2)cc1)C1CCCN(Cc2cccnc2)C1 (centres undefined)	
8000	10000	O=C(Nc1ccc(-c2cscn2)cc1)C1CCN(Cc2ccc(F)c(F)c2)C1 (centres undefined)	
11000	9000	O=C(Nc1ccc(-c2ccccn2)cc1)C1CCCN(Cc2ccc(F)c(F)c2)C1 (centres undefined)	
530	390	O=C(Nc1ccc(-c2cccs2)cc1)C1CCCN(Cc2ccc(F)c(F)c2)C1 (centres undefined)	
1930	950	O=C(Nc1ccc(-c2ccsc2)cc1)C1CCCN(Cc2ccc(F)c(F)c2)C1 (centres undefined)	
19900	18000	O=C(Nc1ccc(-c2ccc[nH]2)cc1)[C@@H]1CCCN(Cc2ccc(F)c(F)c2)C1	
5000	2250	O=C(Nc1ccc(-c2cscn2)cc1)C1CCCN(Cc2ccc(F)cc2)C1 (centres undefined)	
> 20000	> 20000	O=C(Nc1ccc(-c2cscn2)cc1)C1CCCN(Cc2ccc3cn[nH]c3c2)C1 (centres undefined)	
> 20000	> 20000	O=C(Nc1ccc(-c2cscn2)cc1)C1CCCN(Cc2cccc(C(F)(F)F)c2)C1 (centres undefined)	
8000	19000	O=C(Nc1ccc(-c2ncc[nH]2)cc1)C1CCCN(Cc2ccc(F)c(F)c2)C1 (centres undefined)	
10000	1480	O=C(Nc1ccc(-c2cscn2)cc1)C1CCCN(Cc2cccc(F)c2F)C1 (centres undefined)	
> 20000	> 20000	COc1cccc(CN2CCCC(C(=O)Nc3ccc(-c4cscn4)cc3)C2)c1 (centres undefined)	
3000	1290	O=C(Nc1ccc(-c2ccoc2)cc1)C1CCCN(Cc2ccc(F)c(F)c2)C1 (centres undefined)	
580	520	O=C(Nc1ccc(-c2ccn[nH]2)cc1)C1CCCN(Cc2ccc(F)c(F)c2)C1 (centres undefined)	
720	360	O=C(Nc1ccc(-c2ccc[nH]2)cc1)C1CCCN(Cc2ccc(F)c(F)c2)C1 (centres undefined)	
3000	1730	O=C(Nc1ccc(-c2cscn2)cc1)C1CCCN(Cc2ccc(Cl)c(Cl)c2)C1 (centres undefined)	
4000	580	COc1cc(-c2cscn2)ccc1NC(=O)C1CCCN(Cc2ccc(F)c(F)c2)C1 (centres undefined)	
800	240	O=C(Nc1ccc(-c2nccs2)cc1)C1CCCN(Cc2ccc(F)c(F)c2)C1 (centres undefined)	
> 20000	> 20000	O=C(Nc1ccc(-c2cscn2)cc1)C1CCCN(Cc2ccccc2)C1 (centres undefined)	
3000	730	Cc1cc(NC(=O)[C@H]2CCCN(Cc3ccc(F)c(F)c3)C2)ccc1-c1ccc[nH]1	

EC50 (A-375 [1]) [nM]	IC50 (A-375 [2]) [nM]	SMILES	other results
19000	> 20000	O=C(Nc1ccc(-c2cscn2)cc1)C1CCN(Cc2ccc(F)c(F)c2)CC1	
100	130	O=C(Nc1ccc(-c2ccc[nH]2)cc1F)[C@H]1CCCN(Cc2ccc(F)c(F)c2)C1	
4000	6000	O=C(Nc1ccc(-c2cscn2)cc1)[C@@H]1CCCN(Cc2ccc(F)c(F)c2)C1	
40	30	O=C(Nc1ccc(-c2ccc[nH]2)cn1)[C@H]1CCCN(Cc2ccc(F)c(F)c2)C1	Activity (A-375 [3]): Active; Activity (A-375 [4]): Active; Activity (A-375 [5]): Active; Activity (A-375 [6]): Active; Stabilty [7]: Stable; Stabilty [8]: Stable
2200	1040	O=C(Nc1ccc(-c2ccco2)cc1)C1CCCN(Cc2ccc(F)c(F)c2)C1 (centres undefined)	
1500	1360	O=C(Nc1ccc(-c2cscn2)cc1)C1CCCN(Cc2cc(F)cc(F)c2)C1 (centres undefined)	
	8	COc1cccc2c1C(=O)c1c(O)c3c(c(O)c1C2=O)C[C@@](O)(C(=O)CO)C[C@@H]3O[C@H]1C[C@H](N)[C@H](O)[C@H](C)O1 [DOXORUBICIN]	Activity (A-375 [9]): Active
600	630	O=C(Nc1ccc(-c2cscn2)cc1)C1CCCN(Cc2ccc3c(c2)OCO3)C1 (centres undefined)	
2610	1420	O=C(Nc1ccc(-c2cc[nH]c2)cc1)C1CCCN(Cc2ccc(F)c(F)c2)C1 (centres undefined)	
5000	2580	O=C(Nc1ccc(-c2ccccc2)cc1)C1CCCN(Cc2ccc(F)c(F)c2)C1 (centres undefined)	
140	190	O=C(Nc1ccc(-c2ccc[nH]2)cc1)[C@H]1CCCN(Cc2ccc(F)c(F)c2)C1	
> 20000	> 20000	O=C(Nc1ccc(-c2cscn2)cc1)C1CCCN(Cc2cccc(OC(F)(F)F)c2)C1 (centres undefined)	
16000	> 20000	O=C(Nc1ccc(-c2c[nH]cn2)cc1)C1CCCN(Cc2ccc(F)c(F)c2)C1 (centres undefined)	
5000	2450	O=C(Nc1ccc(-c2cscn2)cc1)C1CCCN(Cc2cccc(F)c2)C1 (centres undefined)	
> 20000	> 20000	O=C(Nc1ccc2scnc2c1)C1CCCN(Cc2ccc(F)c(F)c2)C1 (centres undefined)	
1060	610	O=C(Nc1ccc(-c2cccnc2)cc1)C1CCCN(Cc2ccc(F)c(F)c2)C1 (centres undefined)	
7000	4000	O=C(Nc1ccc(-c2cscn2)cc1)C1CCCN(Cc2ccccc2F)C1 (centres undefined)	
> 20000	> 20000	O=C(Nc1ccc(-c2cscn2)cc1)C1CN(Cc2ccc(F)c(F)c2)C1	
1240	880	O=C(Nc1ccc(-c2cscn2)cc1)C1CCCN(Cc2ccc(F)c(F)c2)C1 (centres undefined)	Activity (A-375 [3]): Active; Activity (A-375 [10]): Active; Stabilty [7]: Stable; Stabilty [8]: Stable
4000	3010	O=C(Nc1ccc(-c2ccc[nH]2)nc1)[C@H]1CCCN(Cc2ccc(F)c(F)c2)C1	
160	220	O=C(Nc1ccc(-c2ccc[nH]2)cc1)[C@H]1CCCN(Cc2ccc3c(c2)OCO3)C1	
1180	600	O=C(Nc1ccc(-c2ccncc2)cc1)C1CCCN(Cc2ccc(F)c(F)c2)C1 (centres undefined)	
> 20000	> 20000	O=C(Nc1ccc(-c2cscn2)cc1)C1CCCN(C(=O)c2ccc(F)c(F)c2)C1 (centres undefined)	
